Measured values published in ChEMBL document CHEMBL2331535, “Discovery and Biological Profiling of Potent and Selective mTOR Inhibitor GDC-0349” (ACS Med Chem Lett, 2013).
Calls of active or inactive are those of the source. The calls are words filed in the database; no cut-off is given here.

How the values were obtained:
PC-3 [1] = assay: Antiproliferative activity against PTEN-null human PC3 cells; type: functional, cell-based
Method in brief: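 PC3 prostate cancer cells (PTEN loss, PI3K-AKT-mTOR pathway activated) used for the antiproliferation assay. Activity is expressed as EC50 in nM.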

A549 [2] = assay: Antitumor activity against KRas mutant, LKB1 deficient human A549 cells xenografted in po dosed mouse assessed as delay in tumor growth administered qd in presence of MEK inhibitor, GDC-0973; type: functional, organism-based
A549 [3] = assay: Antitumor activity against KRas mutant, LKB1 deficient human A549 cells xenografted in mouse assessed as tumor growth inhibition at 5 to 30 mg/kg, po qd; type: functional, organism-based
Mus musculus [4] = assay: Toxicity in po dosed mouse xenografted with KRas mutant, LKB1 deficient human A549 cells assessed as body weight changes administered qd in presence of MEK inhibitor, GDC-0973; type: organism-based; conditions: in vivo
Cytochrome P450 3A4 = Cytochrome P450 3A4 (Homo sapiens, UniProt P08684); assay: Time-dependent inhibition of CYP3A4 in human liver microsome using midazolam as substrate by TDI shift assay; type: ADME, microsomes
Cytochrome P450 3A4, sequence (P08684 whole entry): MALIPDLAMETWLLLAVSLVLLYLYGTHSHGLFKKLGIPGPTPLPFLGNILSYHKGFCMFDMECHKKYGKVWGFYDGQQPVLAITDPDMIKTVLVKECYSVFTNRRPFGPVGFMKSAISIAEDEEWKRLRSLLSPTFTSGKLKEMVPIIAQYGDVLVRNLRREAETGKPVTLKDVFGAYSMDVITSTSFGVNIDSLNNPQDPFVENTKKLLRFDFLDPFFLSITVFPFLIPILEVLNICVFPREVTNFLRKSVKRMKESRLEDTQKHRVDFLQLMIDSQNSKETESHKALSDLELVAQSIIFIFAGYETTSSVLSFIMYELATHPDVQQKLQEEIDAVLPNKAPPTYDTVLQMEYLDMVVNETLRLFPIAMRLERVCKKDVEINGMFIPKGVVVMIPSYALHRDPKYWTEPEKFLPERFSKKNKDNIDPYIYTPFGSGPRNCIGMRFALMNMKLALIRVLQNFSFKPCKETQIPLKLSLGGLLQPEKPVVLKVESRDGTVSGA
Method in brief: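 CYP3A4 time-dependent inhibition shift assay in human liver microsomes with NADPH cofactor and midazolam as probe substrate. The compound was preincubated for 30 min and compared with no preincubation. A left shift of the CYP activity curve after preincubation designates the compound TDI positive.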

[5] = Antitumor activity against PI3K-mutant human MCF7-neo/Her2 cells xenografted in po dosed NCR nude mouse assessed as tumor growth inhibition at maximum tolerated dose administered qd for 14-21 days; type: functional
Method in brief: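 Athymic mice bearing MCF7-neo/Her2 breast tumour xenografts (PI3K-mutant) were given the drug orally once daily at 10, 20, 30, 40, 50, 60, 70 or 80 mg/kg, with a vehicle (0 mg/kg) group. Read-out was tumour growth inhibition across the dose range, with body weight change also tracked.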

Mus musculus [6] = assay: Toxicity in NCR nude mouse xenografted with human PI3K-mutant MCF7-neo/Her2 cells assessed as body weight changes up to 80 mg/kg, po qd for 14-21 days; type: organism-based; set-up: dose 80 mg/kg, route oral; conditions: in vivo
Method in brief: (§1)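 MCF7-neo/Her2 (PI3K-mutant) breast cancer xenografts in athymic mice. Compound given orally once daily at 10, 20, 30, 40, 50, 60, 70 and 80 mg/kg QD, with a vehicle group (0 mg/kg). Tumor growth inhibition was tracked, and body weight change was monitored up to the highest dose.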

[7] = In vivo clearance in mouse; type: ADME, organism-based
Homo sapiens [8] = assay: Decrease in phosphorylation of Akt at Ser473 in PI3K-mutant human MCF7-neo/Her2 cells xenografted in NCR nude mouse at 25 to 100 mg/kg, po; type: functional, organism-based
Homo sapiens [9] = assay: Antitumor activity against PI3K-mutant human MCF7-neo/Her2 cells xenografted in po dosed NCR nude mouse assessed as tumor growth inhibition administered once daily for 14-21 days
Homo sapiens [10] = assay: Antitumor activity against PI3K-mutant human MCF7-neo/Her2 cells xenografted in po dosed NCR nude mouse assessed as tumor growth inhibition administered qd for 14-21 days; type: functional, organism-based; method in brief: as §1
PC-3 [11] = assay: Antitumor activity against PTEN-null human PC3 cells xenografted in po dosed NCR nude mouse assessed as tumor growth inhibition administered qd for 14-21 days; type: functional, organism-based
786-0 = assay: Antitumor activity against VHL mutant human 786-0 cells xenografted in po dosed nu/nu mouse assessed as tumor growth inhibition administered qd for 14-21 days; type: functional, organism-based
Homo sapiens [12] = assay: Decrease in phosphorylated 4-EBP1 level in PI3K-mutant human MCF7-neo/Her2 cells xenografted in NCR nude mouse at 25 to 100 mg/kg, po; type: functional, organism-based
[13] = Dissociation constant, pKa of the compound; type: physicochemical
Plasma [14] = assay: Free plasma clearance in mouse; type: ADME, cell-free
Plasma [15] = assay: Free plasma clearance in rat; type: ADME, cell-free

Question: For `C[C@H]1COCCN1c1nc(-c2ccc(Nc3nn(C)c(=O)[nH]3)cc2)nc2c1CCN(c1ncccn1)C2`, which EC50 (PC-3 [1]) is on record?
Answer: 0.139 µM

Question: Which EC50 (PC-3 [1]) does the source give for `CCNC(=O)Nc1ccc(-c2nc3c(c(N4CCOCC4)n2)CCN(c2ncccn2)C3)cc1` here?
Answer: 0.31 µM

Question: Which TGI (A549 [2]) does the source give for `CS(=O)(=O)N1CCN(Cc2cc3nc(-c4cccc5[nH]ncc45)nc(N4CCOCC4)c3s2)CC1` [PICTILISIB] here?
Answer: Active

Question: What about the TGI (A549 [3]) of the same compound?
Answer: Active

Question: And the Activity (Mus musculus [4])?
Answer: Non-toxic

Question: Which IC50 (Cytochrome P450 3A4) does the source give for `CCNC(=O)Nc1ccc(-c2nc3c(c(N4CCOC[C@@H]4C)n2)CCN(c2nccn2C)C3)cc1` here?
Answer: > 10 µM

Question: What does the source list for `CCNC(=O)Nc1ccc(-c2nc3c(c(N4CCOC[C@@H]4C)n2)CCN(C2COC2)C3)cc1.CS(=O)(=O)O`?
Answer: TGI [5]: 99%; Activity (Mus musculus [6]): < 10%

Question: With `C[C@H]1COCCN1c1nc(-c2ccc(Nc3nccc(=O)[nH]3)cc2)nc2c1CCN(c1ncccn1)C2` as the compound, how does the EC50 (PC-3 [1]) read?
Answer: 0.025 µM

Question: What about the clearance [7] of the same compound?
Answer: 78 mL/min/kg

Question: Which IC50 (Cytochrome P450 3A4) does the source give for `CCNC(=O)Nc1ccc(-c2nc3c(c(N4CCOC[C@@H]4C)n2)CCN(c2ncc(F)cn2)C3)cc1` here?
Answer: 1.4 µM

Question: Which EC50 (PC-3 [1]) does the source give for `O=c1cccc(Nc2ccc(-c3nc4c(c(N5CCOCC5)n3)CCN(c3ncccn3)C4)cc2)[nH]1` here?
Answer: 1.3 µM

Question: With `CCNC(=O)Nc1ccc(-c2nc3c(c(N4CCOC[C@@H]4C)n2)CCN(C2COC2)C3)cc1` as the compound, how does the inhibition (Homo sapiens [8]) read?
Answer: Active

Question: What about the TGI (Homo sapiens [9]) of the same compound?
Answer: Active

Question: What about the inhibition (Homo sapiens [10]) of the same compound?
Answer: Dose-dependent effect

Question: What about the TGI (PC-3 [11]) of the same compound?
Answer: Active

Question: And the TGI (A549 [2])?
Answer: Active

Question: What about the TGI (786-0) of the same compound?
Answer: Active

Question: And the TGI (A549 [3])?
Answer: Active

Question: What about the inhibition (Homo sapiens [12]) of the same compound?
Answer: Active

Question: For `CCNC(=O)Nc1ccc(-c2nc3c(c(N4CCOC[C@@H]4C)n2)CCN(C(C)C)C3)cc1`, which IC50 (Cytochrome P450 3A4) is on record?
Answer: > 10 µM

Question: And the pKa [13]?
Answer: 7.6

Question: Which EC50 (PC-3 [1]) does the source give for `CCNc1c(Nc2ccc(-c3nc4c(c(N5CCOC[C@@H]5C)n3)CCN(c3ncccn3)C4)cc2)c(=O)c1=O` here?
Answer: 0.667 µM

Question: Which results are given for `CCNC(=O)Nc1ccc(-c2nc3c(c(N4CCOC[C@@H]4C)n2)CCN(C2COC2)C3)cc1` [RG-7603]?
Answer: CL free (Plasma [14]): 100 mL/min/kg; CL free (Plasma [15]): 171 mL/min/kg; pKa [13]: 5; Activity (Mus musculus [4]): Non-toxic

Question: Which IC50 (Cytochrome P450 3A4) does the source give for `CCNC(=O)Nc1ccc(-c2nc3c(c(N4CCOC[C@@H]4C)n2)CCN(c2ccnc(C)n2)C3)cc1` here?
Answer: 3.3 µM

Question: For `CCNC(=O)Nc1ccc(-c2nc3c(c(N4CCOC[C@@H]4C)n2)CCN(c2ncccn2)C3)cc1`, which CL free (Plasma [14]) is on record?
Answer: 1818 mL/min/kg

Question: And the EC50 (PC-3 [1])?
Answer: 0.147 µM

Question: What about the CL free (Plasma [15]) of the same compound?
Answer: 1538 mL/min/kg

Question: For `O=C(NCCF)Nc1ccc(-c2nc3c(c(N4CCOCC4)n2)CCN(c2ncccn2)C3)cc1`, which EC50 (PC-3 [1]) is on record?
Answer: 0.058 µM

Question: For `CCNC(=O)Nc1ccc(-c2nc3c(c(N4CCOC[C@@H]4C)n2)CCN(c2cc(C)ncn2)C3)cc1`, which IC50 (Cytochrome P450 3A4) is on record?
Answer: 8.4 µM
